# CHO parental Ca = ATP-evoked calcium signal inhibitors, parental CHO, primary screen, counter-screen for OX1R antagonist project, cell-based, fluorescence, Fluo-8 calcium dye | parental CHO-K1, ATP-induced calcium, Fluo-8 fluorescence | AID 463079, 2010 | inhibition, % at 5.6 µM | 330,000 tested, 0.63% active;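 active = inhibition above that plate's mean sample inhibition plus 3 SD, cut at about 26% in these data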;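 note: 0% = ATP-challenged DMSO wells and 100% = DMSO wells without ATP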
#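 Material – parental CHO cells · Reagent – ATP stimulus · Compound – single nominal dose of 5.6 µM per compound · Detection – Fluo-8 fluorescence · Read-out basis – percent inhibition of calcium signal · Controls – ATP-challenged DMSO wells low, unchallenged DMSO wells high · Repeats – no replicates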
# OXTR ag = human OXTR agonists, primary screen, fluorescence, CHO-OTR cells, Fluo-8 calcium; activation, % at 3 µM; AID 2435, 2010; Fluo-8 calcium fluorescence; normalized: DMSO 0%, oxytocin 100%; Oxytocin receptor (Homo sapiens), P30559; 320,000 tested, 0.32% active;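 active = activation above the mean of all tested compounds plus 3 SD, cutoff set per screening run, cut at about 20% in these data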;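 note: peak over basal fluorescence ratio from a 100 s FLIPR kinetic read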
# Target sequence (P30559 whole entry, looked up): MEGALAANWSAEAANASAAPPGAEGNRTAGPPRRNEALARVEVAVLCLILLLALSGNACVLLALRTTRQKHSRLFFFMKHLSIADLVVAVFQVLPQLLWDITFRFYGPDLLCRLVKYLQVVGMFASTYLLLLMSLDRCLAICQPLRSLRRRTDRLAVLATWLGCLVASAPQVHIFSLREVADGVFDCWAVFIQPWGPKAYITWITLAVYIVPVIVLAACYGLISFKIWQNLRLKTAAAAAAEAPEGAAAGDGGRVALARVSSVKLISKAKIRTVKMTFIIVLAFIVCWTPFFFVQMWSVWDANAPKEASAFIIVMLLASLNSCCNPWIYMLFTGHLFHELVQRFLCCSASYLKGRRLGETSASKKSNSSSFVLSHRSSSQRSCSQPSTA
# OXTR potentiate = human OXTR potentiators, primary screen, fluorescence, CHO-OTR cells, Fluo-8 calcium; activation, % at 3 µM; 320,000 tested, 0.061% active; Fluo-8 calcium fluorescence, potentiator mode; 0% = oxytocin EC15, 100% = EC100; Oxytocin receptor (Homo sapiens), P30559;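 active = activation above that plate's cutoff, the mean activation of tested compounds plus 3 SD, cut at about 6.6% in these data, passing the limit was not always enough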;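 note: 100% uses oxytocin at 75 nM as the full agonist control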
#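 Assay system: CHO-OTR cells, human receptor / Also added: oxytocin at about EC15, sub-maximal agonist stimulus / Dosing: single dose, 3.0 µM nominal final compound concentration / Incubation: 6 min pre-incubation, 100 s read / Technique: Fluo-8 calcium dye fluorescence / Read-out: % activation vs EC15 and EC100 oxytocin / Benchmarks: EC15 oxytocin low, 75 nM oxytocin high / Replicates: singlicate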
# OX1R antag-1 = antagonists of human orexin 1 receptor (OX1R) | OX1R-expressing cells, FRET antagonist read-out | inhibition, % at 6.6 µM | 330,000 tested, 1.8% active; in the data active = inhibition mostly above about 38%, no sharp cut-off; inactive = mostly below about 40%;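 note: 0% = agonist challenge alone and 100% = reference antagonist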
# OX1R antag-2 = OX1R (HCRTR1) antagonists, primary screen, fluorescence, CHO/OX1R cells, Fluo-8 calcium, orexin A | 330,000 tested, 0.43% active | inhibition, % at 5 µM | Orexin/Hypocretin receptor type 1 (Homo sapiens), O43613 | Fluo-8 calcium fluorescence;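 active = inhibition above its plate's threshold, mean inhibition of all tested compounds on the plate plus 3 SD, cut at about 37% in these data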;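 note: 0% = orexin A challenge wells and 100% = SB-334867-A antagonist wells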
# V1aR counter = agonists of human V1a receptor, primary screen, counter-screen for OXTR agonist project, fluorescence, CHO-V1R cells; Vasopressin V1a receptor (Homo sapiens), P37288; Fluo-8 calcium fluorescence, agonist mode; 0% DMSO, 100% 3 nM vasopressin; 320,000 tested, 0.25% active; activation, % at 3 µM;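 active = activation above the mean activation of all tested compounds plus 3 SD, per screening run, cut at about 20% in these data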;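 note: signal is peak over basal fluorescence ratio across a 100 second FLIPR read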
# OX1R Fluo8 conf = OX1R (HCRTR1) antagonists, confirmation, fluorescence, CHO/OX1R cells, Fluo-8 calcium, orexin A | 1,100 tested, 38% active | shares compounds with OX1R antag-2 | orexin A calcium Fluo-8 fluorescence | inhibition, % at 5 µM; in the data active = inhibition above about 29%;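 note: 0% = agonist challenge alone and 100% = reference antagonist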
# CHO Ca triplic = ATP-evoked calcium inhibition in parental CHO, counter-screen for OX1R antagonist project, cell-based, fluorescence, CHO-K1, triplicate; shares compounds with OX1R antag-2; ATP-induced calcium, Fluo-8 fluorescence; inhibition, % at 5.6 µM; 1,100 tested, 9.3% active; AID 492965, 2010;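 active = inhibition above a per-plate limit, the mean inhibition of that plate's test compounds plus 3 SD, cut at about 25% in these data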;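 note: 0% = ATP challenge with DMSO and 100% = DMSO without ATP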
# OX1R HTRF conf = OX1R (HCRTR1) antagonists, confirmation, cell-based, HTRF. shares compounds with OX1R antag-1. OX1R-expressing cells, HTRF antagonist assay. 1,800 tested, 49% active. inhibition, % at 6.6 µM. AID 492964, 2010; in the data active = inhibition above about 55%;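 note: CHO cells expressing OX1R stimulated with orexin A at about EC80; 0% = agonist challenge alone and 100% = reference antagonist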
# CHO-K1 HTRF cnt = signal inhibition in parental CHO-K1 cells, counter-screen for OX1R antagonist project, cell-based, HTRF; shares compounds with OX1R antag-1; HTRF counterscreen; inhibition, % at 6.6 µM; 1,800 tested, 48% active; in the data active = inhibition above about 17%;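 note: 0% = agonist challenge with vehicle and 100% = vehicle alone without agonist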
# * = called active by the depositor; . = no result shown. The list is not random: actives were taken first. Their share in the collection is about 2.6%.
SMILES,CHO parental Ca,OXTR ag,OXTR potentiate,OX1R antag-1,OX1R antag-2,V1aR counter,OX1R HTRF conf,CHO-K1 HTRF cnt,others
Cc1ccsc1/C=C1/SC(=O)N(CC(=O)N2CCOCC2)C1=O,-15.8,0.5,-8.4,37.0,-6.6,1.9,.,.,
CC(C)CCNC(=O)C(c1ccc(O)cc1)N(Cc1ccco1)C(=O)CCC(=O)Nc1nccs1 (stereo not given),-1.1,-0.1,3.2,39.6,1.0,0.0,.,.,
CCNC(=S)N1CCC(n2cnc3ccccc32)CC1,1.2,1.6,-10.0,16.2,2.6,0.3,.,.,
Cc1cc(NC(=O)CSc2nc(-c3cccs3)nc3ccccc23)no1,0.1,-0.1,-6.9,61.5*,44.8*,0.2,82.2*,-5.0,OX1R Fluo8 conf=16.3;CHO Ca triplic=-16.1
N#Cc1c(NC(=O)c2ccccc2)sc2c1CCCCC2,-20.3,-1.5,12.1,19.0,-34.3,-0.2,.,.,
O=C(OCc1cc(=O)n2c(n1)sc1ccccc12)c1cccc(O)c1,13.5,-0.3,-3.6,97.2*,33.7,1.6,86.3*,6.4,OX1R Fluo8 conf=52.0*;CHO Ca triplic=-8.7
COc1ccc2[nH]cc(/C=C/C(=O)c3ccccc3)c2c1,-27.5,-0.5,-10.4,59.2*,34.3,0.1,40.9,9.7,OX1R Fluo8 conf=16.9;CHO Ca triplic=-3.9
COc1ccc(CCNc2cc(=O)[nH]c(N)n2)cc1,-3.7,0.4,-2.6,86.1*,76.0*,-0.1,55.3*,6.1,OX1R Fluo8 conf=11.5;CHO Ca triplic=1.8
COc1cc(CN2CCCC(N3CCN(c4ccc(F)cc4)CC3)C2)ccc1F (stereo not given),-30.5,0.6,7.8,5.3,-35.0,1.4,.,.,
CC(C)OCCCNC(=O)C(Cc1ccccc1)NS(=O)(=O)c1ccc2c(c1)CCC(=O)N2 (stereo not given),-15.2,0.7,-1.6,20.3,-16.0,-0.3,.,.,
CCN(CC)c1ccc(/C=N/NC(=O)c2nnn(-c3nonc3N)c2C(C)C)c(O)c1,-2.2,-1.1,-11.0,96.1*,58.8*,-0.7,68.9*,5.2,OX1R Fluo8 conf=16.0;CHO Ca triplic=-10.1
CCOc1ccc(C(=O)Nc2cccc3cccnc23)cc1,-12.5,-1.7,-19.0,80.6*,65.8*,1.2,87.3*,7.7,OX1R Fluo8 conf=29.0*;CHO Ca triplic=-7.9
O=C(CNc1cccc(S(=O)(=O)N2CCCC2)c1)Nc1ccc(C(F)(F)F)cc1,20.1,10.8,-16.5,20.2,25.0,10.3,.,.,OX1R Fluo8 conf=3.7;CHO Ca triplic=12.3
O=C(C1CCCN1S(=O)(=O)c1cccc2cccnc12)N1CCn2c1nc1ccccc12 (stereo not given),-6.0,-1.3,0.9,95.9*,44.9*,0.5,89.6*,1.9,OX1R Fluo8 conf=53.5*;CHO Ca triplic=-4.8
CC(=O)N1CCC(C(=O)OCc2ccccc2F)(c2ccccc2)CC1,-29.2,2.9,-7.2,14.9,-29.7,3.3,.,.,

# Screening results deposited in PubChem BioAssay by The Scripps Research Institute Molecular Screening Center.
